According to article PMC5974556 (ChemistryOpen, 2018):
Converted amounts (≈) assume the structure as drawn. Marks after values point to notes of the source that are not given here.

Experiments:
HT‐29 cells [1] = assay: Intracellular ROS; assay type: cell-based; settings: Homo sapiens; for activity at 1 µM: HT-29, read-out: Intracellular ROS, percentage compared to the untreated control cells (ROS/SRB), HT‐29, 1 μM; for activity at 10 µM: HT-29, read-out: Intracellular ROS, percentage compared to the untreated control cells (ROS/SRB), HT‐29, 10 μM
Procedure, shortened: (§1)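 Cells grown in DMEM+glutamax with 1% NEAA, 1% P/S and 10% FBS at 37 °C, 10% CO2. Seeded at 2×10^4 cells/well for 24 h, then confluent cells were exposed to test compound at 1 or 10 µM in serum-free medium, with NAC as control. Cells were washed, loaded with DCFH-DA for 30 min, then kept 1 h in phenol red-free DMEM. Fluorescence read at ex 485/em 535 nm, normalised to same-well SRB protein (490 nm) and given as % of untreated cells. Mean ± SD, n≥3; two-tailed t-test with unequal variances.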

HT‐29 cells [2] = assay: Protein content; assay type: cell-based; settings: Homo sapiens, HT-29, 72 h, read-out: HT‐29 IC50 SRB
Procedure, shortened: (§2)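 Seeded 2×10^4 cells per well for 24 h, then treated with or without test compound for three days, in triplicate. Fixed with 50% TCA for 1 h at 4 °C, washed and dried. Stained 30 min at 4 °C with 0.4% sulforhodamine B in 1% acetic acid, rinsed with 1% acetic acid. Dye redissolved in Tris buffer, absorbance read at 490 nm. Doxorubicin control; MTT and SRB data pooled, mean ± SD, n≥6.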

EA.hy926 cells [3] = assay: Intracellular ROS; assay type: cell-based; settings: Homo sapiens; for activity at 1 µM: EA.hy 926, read-out: Intracellular ROS, percentage compared to the untreated control cells (ROS/SRB), EA.hy926, 1 μM; for activity at 10 µM: EA.hy 926, read-out: Intracellular ROS, percentage compared to the untreated control cells (ROS/SRB), EA.hy926, 10 μM
Procedure, shortened: as §1

HepG2 cells [4] = assay: Intracellular ROS; assay type: cell-based; settings: Homo sapiens; for activity at 1 µM: HepG2, read-out: Intracellular ROS, percentage compared to the untreated control cells (ROS/SRB), HepG2, 1 μM; for activity at 10 µM: HepG2, read-out: Intracellular ROS, percentage compared to the untreated control cells (ROS/SRB), HepG2, 10 μM
Procedure, shortened: as §1

HepG2 cells [5] = assay: Protein content; assay type: cell-based; settings: Homo sapiens, HepG2, 72 h, read-out: HepG2 IC50 SRB
Procedure, shortened: as §2

EA.hy926 cells [6] = assay: Protein content; assay type: cell-based; settings: Homo sapiens, EA.hy 926, 72 h, read-out: EA.hy926 IC50 SRB
Procedure, shortened: as §2

HT‐29 cells [7] = assay: Mitochondria activity; assay type: cell-based; settings: Homo sapiens, HT-29, 72 h, read-out: HT‐29 IC50 MTT
Procedure, shortened: (§3)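 Cells kept in DMEM+glutamax with 1% NEAA, 1% P/S and 10% FBS at 37 °C, 10% CO2. Seeded 2×10^4 per well for 24 h, then exposed 72 h to test compound at various concentrations in serum-free medium, in triplicate. MTT (5 mg/mL in PBS) added for 2 h, formazan dissolved in DMSO, read at 570 nm. IC50 from % survival; doxorubicin control; MTT and SRB data pooled, mean ± SD, n≥6.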

Caco‐2 cells [8] = assay: Intracellular ROS; assay type: cell-based, human; settings: protein content normalization, mean±SD, n≥3
Procedure, shortened: as §1

HepG2 cells [9] = assay: Mitochondria activity; assay type: cell-based; settings: Homo sapiens, HepG2, 72 h, read-out: HepG2 IC50 MTT
Procedure, shortened: as §3

[10] = Water solubility, shake flask method in 0.1 M phosphate buffer pH 6.8; assay type: physicochemical; settings: 37 °C, pH 6.8, aqueous buffer, thermodynamic from solid
Procedure, shortened: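 Excess solid added to 1 mL sodium phosphate buffer, pH 6.8. Two conditions: 90 min sonication at 37 °C, or 30 min sonication at 37 °C, 23 h shaking at 300 rpm, then 30 min sonication. Centrifuged 14000 rpm for 5 min, filtered (0.2 µm) at 37 °C and diluted in DMSO. Quantified by LC at maximum absorbance against standard curves; independent triplicates.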

Caco‐2 cells [11] = assay: Protein content; assay type: cell-based; settings: Homo sapiens, Caco-2, 72 h, read-out: Caco‐2 IC50 SRB
Procedure, shortened: as §2

[12] = Ferric reducing antioxidant power; settings: chemical antioxidant capacity, n=3
Procedure, shortened: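 FRAP reagent made from acetate buffer, TPTZ in ethanol and FeCl3·6H2O in dilute HCl, mixed 10:1:1, with TPTZ and iron solutions fresh daily. Sample mixed with reagent 1:9, absorbance read at 593 nm after 4 min. Values expressed as Trolox equivalents by linear regression on a Trolox standard curve; α-tocopherol positive control.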

EA.hy926 cells [13] = assay: Mitochondria activity; assay type: cell-based; settings: Homo sapiens, EA.hy 926, 72 h, read-out: EA.hy926 IC50 MTT
Procedure, shortened: as §3

Caco‐2 cells [14] = assay: Mitochondria activity; assay type: cell-based; settings: Homo sapiens, Caco-2, 72 h, read-out: Caco‐2 IC50 MTT
Procedure, shortened: as §3

Row | SMILES | activity at 1 µM (HT‐29 cells [1]) | activity at 10 µM (HT‐29 cells [1]) | IC50 (HT‐29 cells [2]) | activity at 1 µM (EA.hy926 cells [3]) | activity at 10 µM (EA.hy926 cells [3]) | activity at 1 µM (HepG2 cells [4]) | activity at 10 µM (HepG2 cells [4]) | IC50 (HepG2 cells [5]) | IC50 (EA.hy926 cells [6]) | IC50 (HT‐29 cells [7]) | Intracellular ROS, percentage compared to the untreated control cells (ROS/SRB), Caco‐2, 1 μM (Caco‐2 cells [8]) | Intracellular ROS, percentage compared to the untreated control cells (ROS/SRB), Caco‐2, 10 μM (Caco‐2 cells [8]) | IC50 (HepG2 cells [9]) | solubility at 90 min [10] | solubility at 24 h [10] | IC50 (Caco‐2 cells [11]) | FRAP [12] | IC50 (EA.hy926 cells [13]) | IC50 (Caco‐2 cells [14])
1 | O=C(/C=C(/C=C/c1cccnc1)NCCCO)/C=C/c1cccnc1 [5 f, (1E,4Z,6E)‐5‐(3‐Hydroxypropylamino)‐1,7‐di(pyridin‐3‐yl)hepta‐1,4,6‐trien‐3‐one] | 95.4 ± 1.7% | 96 ± 12.7% | > 75 µM | 88.7 ± 1.6% | 102 ± 1.6% | 84.8 ± 2.5% | 74.4 ± 3.2% | > 75 µM | > 75 µM | > 75 µM | 102.5±2.3% | 115.4±8.5% | > 75 µM | 1470 ± 24 µM (≈ 494 µg/mL) | 4270 ± 332 µM (≈ 1430 µg/mL) | > 75 µM | 0.04 Trolox equiv per μM | > 75 µM | > 75 µM
2 | COCCCN1C(/C=C/c2cccnc2)=CC(=O)CC1c1cccnc1 (centres unmarked) [6 d, (E)‐1‐(3‐Methoxypropyl)‐2‐(pyridin‐3‐yl)‐6‐[2‐(pyridin‐3‐yl)vinyl]‐2,3‐dihydropyridin‐4(1H)‐one] | 83.4 ± 5.6% | 88.4 ± 4.1% | > 75 µM | 95.2 ± 5% | 98.3 ± 5.3% | 85.6 ± 8.9% | 95.7 ± 10% | > 75 µM | > 75 µM | > 75 µM | 90.8±6.3% | 89.9±3.4% | > 75 µM | 1280 ± 61.2 µM (≈ 448 µg/mL) | 2980 ± 166 µM (≈ 1040 µg/mL) | > 75 µM | 0.00 Trolox equiv per μM | > 75 µM | > 75 µM
3 | O=C1C=C(/C=C/c2cccnc2)N(CCCO)C(c2cccnc2)C1 (centres unmarked) [6 f, (E)‐1‐(3‐Hydroxypropyl)‐2‐(pyridin‐3‐yl)‐6‐[2‐(pyridin‐3‐yl)vinyl]‐2,3‐dihydropyridin‐4(1H)‐one] | 111 ± 8.1% | 106 ± 4.1% | > 75 µM | 101 ± 1.3% | 106 ± 9.9% | 88.8 ± 10.4% | 106 ± 13.1% | > 75 µM | > 75 µM | > 75 µM | 100.5±2.4% | – | > 75 µM | 2460 ± 57.2 µM (≈ 826 µg/mL) | 5000 ± 137 µM (≈ 1680 µg/mL) | > 75 µM | 0.00 Trolox equiv per μM | > 75 µM | > 75 µM
4 | O=C(/C=C(O)/C=C/c1c[nH]c2ccccc12)/C=C/c1c[nH]c2ccccc12 [compound 3, (1E,4Z,6E)‐5‐Hydroxy‐1,7‐di(1H‐indol‐3‐yl)hepta‐1,4,6‐trien‐3‐one] | 141 ± 21.3% | 125 ± 12% | 15.3 ± 6.6 µM | 111 ± 7.5% | 218 ± 20.3% | 129 ± 8% | 382 ± 34% | 10.4 ± 1.5 µM | 15.2 ± 5.9 µM | 11.5 ± 6.7 µM | 95.7±7.3% | 110.3±6.5^[b] % | 10 ± 1.7 µM | 19 ± 0.2 µM (≈ 6.73 µg/mL) | 11.1 ± 0.1 µM (≈ 3.93 µg/mL) | 2.1 ± 0.6 µM | 0.27 Trolox equiv per μM | 11.7 ± 4.6 µM | 3.3 ± 0.3 µM
5 | O=C(/C=C(O)/C=C/c1ccc[nH]1)/C=C/c1ccc[nH]1 [compound 4, (1E,4Z,6E)‐5‐Hydroxy‐1,7‐di(1H‐pyrrol‐2‐yl)hepta‐1,4,6‐trien‐3‐one] | 105 ± 6.3% | 121 ± 8.7% | 9.6 ± 0.5 µM | 295 ± 38.5% | 165 ± 18.9% | 75.6 ± 14.6% | 121 ± 26.1% | 9.8 ± 1.5 µM | 9 ± 2.2 µM | 8.9 ± 0.5 µM | 110.2±9.5^[b] % | 124.3±8.7^[c] % | 8.2 ± 0.9 µM | 84.8 ± 2.8 µM (≈ 21.6 µg/mL) | 74.2 ± 1.3 µM (≈ 18.9 µg/mL) | 9.7 ± 0.6 µM | 0.79 Trolox equiv per μM | 8.3 ± 0.9 µM | 7.5 ± 1.6 µM
6 | COc1cc(/C=C/C(=O)CC(=O)/C=C/c2ccc(O)c(OC)c2)ccc1O [curcumin, reference compound] | 92.8 ± 5.8% | 90.2 ± 6.1% | 20.3 ± 1.1 µM | 99.9 ± 6.4% | 104 ± 7.6% | 95.9 ± 13.8% | 84.2 ± 8.1% | 21.3 ± 4 µM | 34.7 ± 10.5 µM | 23.4 ± 5.1 µM | 96.7±5.8% | 95.8±2.5% | 20.3 ± 4.1 µM | 2.9 ± 0.3 µM (≈ 1.07 µg/mL) | 2.6 µM (≈ 0.958 µg/mL) | 33.1 ± 4.5 µM | 1.11 Trolox equiv per μM | 20 ± 5.9 µM | 28 ± 6.4 µM
